# Assay outcomes deposited in PubChem by The Scripps Research Institute Molecular Screening Center.
# SIAE primary = inhibitors of human sialic acid acetylesterase SIAE | SIAE FP-Rh probe binding, fluorescence polarization | inhibition, % at 9.66 µM | hit rate 0.69% among 370,000 | AID 1053197;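 active means inhibition above a cutoff: mean of compounds within the control limits plus 3 SD of those, cut at about 17% in these data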
# Tn6 DDE FP = DD(E)-Tn6 binding inhibition, primary FP screen; P02675; Fibrin DD(E) TRITC-Tn6 fluorescence polarization displacement; inhibition, % at 8.3 µM; hit rate 0.21% among 370,000; AID 720509;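 active means inhibition above a per-campaign cutoff: mean of compounds within control limits plus 3 SD, cut at about 15% in these data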
# TCR-CD3 inh = blocks the human TCR-CD3 interaction; inhibition, % at 9.4 µM; AID 651800; hit rate 0.37% among 360,000; TAMRA-labeled TCR probe fluorescence, biochemical; in the data active means inhibition above about 19%;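 further: recombinant mutant TCR 2C K166C tagged with TAMRA read by polarization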
# mABHD4 FP = ABHD4 (mouse) inhibition, primary FP screen | purified mABHD4, FP-Rh probe fluorescence polarization | inhibition, % at 8.92 µM | hit rate 0.54% among 370,000 | AID 720543;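 active means inhibition exceeding the mean over every tested compound plus 3 SD, cut at about 30% in these data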
# Target sequence (Q8VD66 whole entry, looked up): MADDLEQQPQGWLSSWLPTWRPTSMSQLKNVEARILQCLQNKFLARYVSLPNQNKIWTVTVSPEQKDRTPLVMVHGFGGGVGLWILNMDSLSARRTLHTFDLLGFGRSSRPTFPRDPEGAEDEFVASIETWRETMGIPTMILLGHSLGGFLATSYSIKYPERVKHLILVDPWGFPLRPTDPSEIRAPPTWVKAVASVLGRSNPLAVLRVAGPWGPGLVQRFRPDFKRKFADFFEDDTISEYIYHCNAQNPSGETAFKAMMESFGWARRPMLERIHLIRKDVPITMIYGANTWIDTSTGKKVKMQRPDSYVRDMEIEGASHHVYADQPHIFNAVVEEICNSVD
#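 system = mouse ABHD4 enzyme, wild type | medium = HEPES pH 7.0, NaCl, Pluronic buffer | also added = FP-Rh probe | incubation = Enzyme–compound pre-incubation 45 min, then probe 60 min, both 25 °C | technique = fluorescence polarization, excitation 525 nm, emission 598 nm, BODIPY TMR filters | controls = S159A mutant high control, sample median low control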
# HTRA1 inh = blocks human HTRA1 serine peptidase; recombinant HTRA1, FP-rhodamine activity-based probe, fluorescence polarization; Q92743; hit rate 0.5% among 340,000; AID 504803; inhibition, % at 5.96 µM; in the data active means inhibition above about 36%
# DDE Tn7 FP inh = DD(E)-Tn7 binding inhibition, primary FP screen | inhibition, % at 8.3 µM | FP displacement of FITC-Tn7 peptide from fibrin DD(E); 0% = median of compound wells per plate | P02675 | hit rate 0.13% among 370,000;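 active means inhibition above the mean of compounds falling within the control limits plus 3 SD of them, cut at about 14% in these data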
#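 Assay system: human fibrin DD(E) protein / Input: 2 µM fibrin DD(E) / Benchmarks: high control of 10 µM Aha-Tn7 peptide / Measured by: fluorescence polarization of the labelled Tn7 tracer / Medium: Tris buffer with calcium and detergent, pH 7.8 / Timing: 10 min compound pre-incubation, 3 h probe incubation at room temperature / Repeats: one replicate per compound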
# mABHD4 conf = confirmation of mouse ABHD4 inhibitors; shares compounds with mABHD4 FP; purified mABHD4, FP-Rh probe fluorescence polarization; inhibition, % at 8.92 µM; hit rate 55% among 1,800;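 active means mean inhibition across replicates above the hit cutoff set in the primary screen, cut at about 30% in these data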
# A number is an active result; i = inactive; nt = not tested or not shown; + = active, no number. Hits are enriched below; roughly 1.8% of the tested compounds scored in any of these assays.
SMILES,SIAE primary,Tn6 DDE FP,TCR-CD3 inh,mABHD4 FP,HTRA1 inh,DDE Tn7 FP inh,mABHD4 conf
c1ccc(-c2c[nH]c3ccc(OCc4ccc5ccccc5n4)c(-c4ccccc4)c23)cc1,i,i,nt,i,nt,i,nt
O=[N+]([O-])c1c(NCCCO)cc(SCc2ccco2)c2nonc12,i,i,i,54,i,i,i
NS(=O)(=O)c1ccc(CCNC(=O)CN2C(=O)NC(c3ccccc3)(c3ccccc3)C2=O)cc1,i,i,i,49,i,i,i
CSc1ccc(CNc2ccc(Cl)cc2)cc1,i,i,i,+,i,i,i
Oc1ccc(NC(=S)Nc2ccc(F)cc2)cc1,i,i,i,33,i,i,i
CC1=C(C#N)C(=O)NC(=O)/C1=C\c1ccc(-c2ccc(C)cc2[N+](=O)[O-])o1,i,i,i,32,i,i,33
O=C1/C(=C\c2ccco2)SC(=S)N1c1ccc(O)cc1,i,i,i,i,i,i,nt
COC(=O)C1=C(C)N(C)C(=NCC2CC2)NC1c1ccc(Cl)cc1 (stereo not drawn),i,i,i,i,nt,i,nt
CNC[C@H](Cc1ccccc1)NC[C@@H](Cc1cccc2ccccc12)NCCc1ccc(C)cc1,i,i,i,49,i,i,49
COc1ccccc1N1C(=O)C(Cl)=C(Nc2ccccc2O)C1=O,i,i,i,31,i,i,i
CC(C)C1=Nc2cccc3cccc(c23)N1,i,i,i,i,i,i,nt
O=C(Nc1ccc(-c2csc(Nc3ccc(Cl)cc3)n2)cc1)c1cc([N+](=O)[O-])cc(C(F)(F)F)c1,i,i,i,i,i,i,nt
CCOC(=O)c1cc(-c2ccc(/C=C3/C(=O)NC(=O)C(C#N)=C3C)o2)ccc1Cl,i,i,i,i,i,i,nt
CCN(CC)c1ccc(Nc2nc(-c3cccnc3)cs2)cc1,i,i,i,30,i,i,35
CC(C)c1ccc(Nc2ccc(C(=O)O)cc2[N+](=O)[O-])cc1,i,i,i,61,i,i,69
Cc1cc(C)nc(OC(C(=O)O)C(OCCC(C)C)(c2ccccc2)c2ccccc2)n1 (stereo not drawn),i,i,i,35,i,i,47
COc1cccc([C@H]2NC(=O)C/C=C/[C@@H](C)[C@@H](c3cccc(OC)c3)NC(=O)C/C=C/[C@H]2C)c1,i,i,nt,i,nt,i,nt
Cc1ccc(S(=O)(=O)Nc2cccc3c2O[C@H](CN(C)C(=O)Nc2cccc4ccccc24)[C@H](C)CN([C@H](C)CO)C3=O)cc1,i,i,i,i,i,i,nt
COC(=O)c1ccc(N2CCN(c3ccccc3)CC2)nc1,i,i,i,i,i,i,nt
COc1ccc(C)cc1Nc1ccc(C(=O)O)cc1[N+](=O)[O-],i,i,i,i,i,i,nt
COc1ccc2c(c1OC)C(=O)OC2,i,i,i,i,i,i,nt
COc1cc(NS(=O)(=O)c2ccc(Nc3nc(-c4ccccn4)cs3)cc2)nc(OC)n1,i,i,i,35,i,i,31
CCCCNc1c(-c2cccc(-c3cc(C(C)=O)cs3)c2)nc2cc(C)ccn12,i,i,i,42,i,i,46
CC(C)(C)OC(=O)N1CCC(C(=O)Nc2cccc(C(=O)N3CCOCC3)c2)CC1,i,i,i,i,i,i,nt
O=C(COc1ccc2c(-c3ccccc3)cc(=O)oc2c1)NCC1CCC(C(=O)O)CC1 (stereo not drawn),i,i,i,40,i,i,42
SMILES,SIAE primary,Tn6 DDE FP,TCR-CD3 inh,mABHD4 FP,HTRA1 inh,DDE Tn7 FP inh,mABHD4 conf
O=C(/C=C/c1ccc(Cl)cc1)N1CCN(c2ccc(Cl)cc2[N+](=O)[O-])CC1,i,i,i,i,i,i,nt
CC(C)COc1cccc(-c2cc(C(=O)N/N=C/c3ccncc3)c3ccccc3n2)c1,i,i,i,i,i,i,nt
COc1ccc(OCCSc2nc3ccccc3n2CC(=O)O)cc1,i,i,i,i,i,i,nt
O=C(CCN1C(=O)C2C3C=CC(C3)C2C1=O)NC1CCCCC1 (stereo not drawn),i,i,i,88,i,i,i
CN(C)C1CN(Cc2cn(Cc3cccc(Cl)c3)nn2)S(=O)(=O)C1 (stereo not drawn),i,i,i,i,nt,i,nt
CC(NCC(O)COCCC12CC3CC(CC(C3)C1)C2)c1ccccc1 (stereo not drawn),i,i,i,31,i,i,i
O=C(Nc1ncccc1O)c1c(O)c2ccccc2[nH]c1=O,i,i,i,39,i,i,i
CCCCCCSc1cc(-c2nc3ccc(C)cn3c2NCc2ccccc2)ccc1OC,i,i,i,40,i,i,47
O=C(COC(=O)CNC(=O)c1ccc(F)cc1)NC1CCCc2ccccc21 (stereo not drawn),i,i,i,i,i,i,nt
Nc1nnn(CC(=O)N/N=C/c2ccncc2)n1,i,i,i,i,nt,i,nt
CCc1noc(C)c1C(=O)N(C)CC(=O)Nc1ccc(Br)cc1C,i,i,i,41,i,i,i
CC(Oc1ccc2c(-c3ccccc3)cc(=O)oc2c1)C(=O)NCC1CCC(C(=O)O)CC1 (stereo not drawn),i,i,i,49,i,i,38
CCOC(=O)c1cc2c(N)c(C(=O)c3ccc(Br)cc3)sc2[nH]c1=O,i,i,i,i,i,i,nt
CNCCNC[C@H](Cc1cccc2ccccc12)NCCc1ccccc1,i,i,i,i,i,i,nt
CC(C)C(=O)N(c1cc2sc(=O)oc2c2ccccc12)S(=O)(=O)c1cccs1,i,i,i,42,i,i,i
O=C(O)c1cc(O)c2c(c1)C(=O)c1cc(O)cc(O)c1C2=O,i,i,i,61,i,i,42
O=C(O)c1ccc(Nc2ccc(Cl)c(Cl)c2)c([N+](=O)[O-])c1,i,i,i,44,i,i,62
Cc1cc(=O)oc2cc(OCC(=O)Nc3ccccc3C(=O)O)ccc12,i,i,i,35,i,i,39
O=C(C1=C(O)C(=O)N(CCc2ccccc2)C1c1cccs1)c1ccco1 (stereo not drawn),i,i,i,35,i,i,31
Cc1ccc(NC(=O)CSc2nnc(-c3ccco3)c(-c3ccco3)n2)cc1,i,i,i,41,i,i,36
COC(=O)N/N=C/c1cn(Cc2ccc(F)cc2)c2ccccc12,i,i,i,i,i,i,nt
C/C(=N\Nc1ccc(S(=O)(=O)Nc2ccccc2)cc1[N+](=O)[O-])c1ccc(N2CCOCC2)cc1,i,i,i,i,i,i,nt
